Data: ChEMBL document CHEMBL3769308, “Melanin-Concentrating Hormone Receptor 1 Antagonists Lacking an Aliphatic Amine: Synthesis and Structure-Activity Relationships of Novel 1-(Imidazo[1,2-a]pyridin-6-yl)pyridin-2(1H)-one Derivatives” (J Med Chem, 2016)
pIC50: −log10 of the molar value.

Experiments:
[1] = target: Melanin-concentrating hormone receptor 1 (Rattus norvegicus, UniProt P97639); test: Displacement of [125I]-MCH (4 to 19 residues) from rat MCHR1 expressed in CHO cell membranes after 1 hr by liquid scintillation counting analysis
Method in brief: (§1)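 Membranes from MCHR1-expressing CHO cells, homogenized in NaHCO3/EDTA with protease inhibitors, 100000g pellet held at 2 mg/mL protein in 20 mM Tris-HCl pH 7.5, 5 mM EDTA, protease inhibitors.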

[2] = target: Melanin-concentrating hormone receptor 1 (Homo sapiens, UniProt Q99705); test: Displacement of [125I]-MCH (4 to19 residues) from human MCHR1 expressed in CHO cell membranes after 1 hr by liquid scintillation counting analysis; method in brief: as §1
[3] = Lipophilicity, log D of the compound at pH 7.4; type: physicochemical; details: buffer
Method in brief: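 Chromatographic HPLC method with UV detection, estimating octanol/buffer partition at pH 7.4.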

Sequence of Melanin-concentrating hormone receptor 1 (Homo sapiens, UniProt Q99705) (Q99705 whole entry, the tested form may be a part): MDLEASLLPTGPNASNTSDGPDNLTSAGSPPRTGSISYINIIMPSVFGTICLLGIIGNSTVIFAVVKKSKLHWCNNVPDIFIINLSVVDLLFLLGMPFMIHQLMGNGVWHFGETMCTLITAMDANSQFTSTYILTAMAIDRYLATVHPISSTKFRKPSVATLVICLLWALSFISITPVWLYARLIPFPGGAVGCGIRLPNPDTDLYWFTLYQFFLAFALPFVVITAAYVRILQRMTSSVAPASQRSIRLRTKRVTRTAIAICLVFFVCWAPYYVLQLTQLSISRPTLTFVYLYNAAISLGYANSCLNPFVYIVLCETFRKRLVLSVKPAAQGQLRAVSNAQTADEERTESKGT
Sequence of Melanin-concentrating hormone receptor 1 (Rattus norvegicus, UniProt P97639) (P97639 whole entry, the tested form may be a part): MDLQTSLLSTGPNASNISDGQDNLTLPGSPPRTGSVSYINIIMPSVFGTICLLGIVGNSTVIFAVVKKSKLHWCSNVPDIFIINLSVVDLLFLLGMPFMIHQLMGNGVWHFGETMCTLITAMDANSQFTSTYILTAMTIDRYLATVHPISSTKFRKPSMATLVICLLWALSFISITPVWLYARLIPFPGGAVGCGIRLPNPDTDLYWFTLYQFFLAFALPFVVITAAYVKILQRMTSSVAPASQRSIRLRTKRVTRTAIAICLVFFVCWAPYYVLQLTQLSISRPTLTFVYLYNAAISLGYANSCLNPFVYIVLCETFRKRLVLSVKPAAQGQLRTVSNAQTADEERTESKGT

Row | Compound | pIC50 [1] | pIC50 [2] | logD [3]
1 | Cc1c(C2CC2)nc2ccc(-n3ccc4c(c3=O)CCC(c3ccc(Cl)cc3)O4)cn12 (stereo not given) | 7.21 | 7.03 | 
2 | Cc1c(C2CC2)nc2ccc(-n3ccc(OCc4ccncc4)cc3=O)cn12 | < 6.00 | < 6.00 | 
3 | COCc1nc2ccc(-n3ccc(OCc4ccc(F)cc4)cc3=O)cn2c1C | < 6.00 | < 6.00 | 
4 | Cc1c(C2CC2)nc2ccc(-n3ccc(OCc4ccccc4)cc3=O)cn12 | 7.55 | 7.38 | 
5 | Cc1c(C2CC2)nc2ccc(-n3ccc(OCc4ccccn4)cc3=O)cn12 | 6.82 | 6.62 | 
6 | Cc1nc2ccc(-n3ccc(OCc4ccccc4)cc3=O)cn2c1C | 7.10 | 7.11 | 
7 | Cc1c(C2CC2)nc2ccc(-n3cnc(OCc4ccc(Cl)cc4)cc3=O)cn12 | 6.85 | 6.82 | 2.9
8 | Cc1c(C2CC2)nc2ccc(-n3ccc(OCc4cccnc4)cc3=O)cn12 | < 6.00 | < 6.00 | 
9 | Cc1c(C2CC2)nc2ccc(-n3ccc(OCc4cccs4)cc3=O)cn12 | 6.89 | 7.02 | 
10 | Cc1c(CO)nc2ccc(-n3ccc(OCc4ccc(F)cc4)cc3=O)cn12 | < 6.00 | < 6.00 | 
11 | Cc1c(C2CC2)nc2ccc(-n3ncc(OCc4ccc(Cl)cc4)cc3=O)cn12 | 6.96 | 7.04 | 3.7
12 | Cc1c(C2CC2)nc2ccc(-n3ccc(OCc4ccc(Br)cc4)cc3=O)cn12 | 8.03 | 7.92 | 
13 | Cc1c(C2CC2)nc2ccc(-n3ccc(Oc4ccc(OC(F)(F)F)cc4)cc3=O)cn12 | 6.02 | < 6.00 | 
14 | Cc1c(CC#N)nc2ccc(-n3ccc(OCc4ccc(F)cc4)cc3=O)cn12 | 6.77 | 6.74 | 
15 | Cc1nc2ccc(NC(=O)COc3ccc(OC(F)(F)F)cc3)cn2c1C | 8.11 | 8.42 | 
16 | Cc1c(C(=O)N(C)C)nc2ccc(-n3ccc(OCc4ccc(F)cc4)cc3=O)cn12 | < 6.00 | < 6.00 | 
17 | Cc1c(C2CC2)nc2ccc(-n3ccc(OCc4ccc(F)cc4)cc3=O)cn12 | 7.55 | 7.33 | 
18 | Cc1c(C(=O)C2CC2)nc2ccc(-n3ccc(OCc4ccc(F)cc4)cc3=O)cn12 | < 6.00 | < 6.00 | 
19 | Cc1cn(-c2ccc3nc(C4CC4)c(C)n3c2)c(=O)cc1OCc1ccc(Cl)cc1 | 6.82 | 6.68 | 
